The record followed here is PubChem BioAssay AID1656 (Sanford-Burnham Center for Chemical Genomics, 2009).

The campaign covered roughly 240,000 compounds. About 950 (0.4%) were called active.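 Rule for the calls: active = lipid droplet intensity inhibited by at least 50%, with more than 500 cells counted; inconclusive = wells with under 300 cells, treated as cytotoxic; inactive = the rest.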 Shown is part of a subset that was picked to be rich in actives.

This test is described as follows: oleate-induced lipid droplet accumulation in AML12 cells – imaging, high-throughput imaging, BODIPY stain, primary screen (AID 1656).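 For cell count: cells counted across two imaged fields per well.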 The settings on record: AML12 mouse hepatocytes, oleate lipid droplets, at 6.5 µM; cell count: measured here: cell count, cytotoxicity flag; inhibition: stronger effect = higher value. A digest of the protocol: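 Assay system: AML12 mouse liver cells | Compound dosing: One dose, 6.5 µM compound | Read-out basis: Droplet intensity reduction, % inhibition | Measured by: Fluorescence imaging, 20x objective, two fields per well | Schedule: Overnight treatment with compound plus oleate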
Usually inhibition stands for the drop in the measured response relative to a control, in per cent. In the case of `O=C(NCCCN1CCCC1=O)C(=O)NCC1OCCN1S(=O)(=O)c1ccc(Br)cc1` (stereo not given), the cell count is 666 cells and the inhibition was -6.7% (inactive).

In the case of `COc1ccc(CCNC(=O)c2ccccc2OCc2ccccc2)cc1`, the cell count stood at 773 cells and the inhibition is -18.7% (inactive).

With `O=C(c1ccccc1)N1CCC(CC2CC(c3ccc(Cl)cc3)=NO2)(C(=O)NCC2CCCCC2)CC1` (stereo not given), the cell count came out at 817 cells and the inhibition was -15.1% (inactive).

As to `Cc1cccc2c1cnn2C(=O)CCC(=O)NC1CCCCC1`, the cell count was found to be 740 cells and the inhibition is -7.9% (inactive).

Consider `CCOc1ccc(CCNC(=O)Nc2ccccc2)cc1OCC`, for which the cell count stood at 809 cells and the inhibition was 118% (active).

On to `COc1ccc(OC)c(CNC(=O)CCc2nc(-c3cccs3)no2)c1`, for which the cell count was 746 cells and the inhibition is -2% (inactive).

Take `CCN(CC)c1ccc(NC(=O)CCc2nnc3ccc(N4CCCCC4)nn23)c(C)c1`: the cell count came out at 801 cells and the inhibition is 3.4% (inactive).

As for `Cc1ccc(NC(=O)O/N=C/c2cccc([N+](=O)[O-])c2)cc1`, the cell count is 427 cells and the inhibition is -4.6% (inactive).

On to `COc1ccc(C(=O)NC2CCCc3c2cnn3-c2cccc(C)c2C)c(OC)n1` (stereo not given), for which the cell count is 767 cells and the inhibition is -1.4% (inactive).

Consider `CC(C)c1ccc2oc(=O)cc(CN3CCN(Cc4ccccc4)CC3)c2c1`, for which the cell count came out at 850 cells and the inhibition was -0.8% (inactive).

With `O=C(c1ccc(F)cc1)N1CCCC(C(=O)N2CCCCC2)C1` (stereo not given), the cell count came out at 708 cells and the inhibition was -8.5% (inactive).

For the compound `CCCN(CCC)c1nc2c(C)cccn2c(=O)c1/C=C1/SC(=S)N(Cc2ccco2)C1=O`, the cell count was found to be 775 cells and the inhibition was 57.5% (active).

Regarding `CC(=O)c1cccc(NC(=O)CN2C(=O)c3cccnc3Oc3ccc(Cl)cc32)c1`, the cell count was 693 cells and the inhibition is -16.7% (inactive).

With `CC(=O)N1c2ccc(S(=O)(=O)N3CCC(C(=O)N4CCN(c5ccccc5)CC4)CC3)cc2CC1C` (stereo not given), the cell count stood at 669 cells and the inhibition is -1.7% (inactive).

Consider `Cc1ccc2sc(N(CCN(C)C)C(=O)/C=C/c3cccs3)nc2c1C`, for which the cell count was 660 cells and the inhibition is 4.4% (inactive).

For the compound `CC(NC(=O)c1ccccc1C(=O)O)c1ccc(-n2ccnc2)cc1` (stereo not given), the cell count is 807 cells and the inhibition was 2.2% (inactive).

Turning to `COc1ccc(NC(=O)CN2C(=O)CSc3ccc(S(=O)(=O)N4CCC(C)CC4)cc32)cc1`, the cell count turned out to be 698 cells and the inhibition was -8.1% (inactive).

As to `CCOC(=O)[C@H]1[C@H]2COc3cc(OC)ccc3[C@@H]2N2C(=O)N(c3ccc(Br)cc3)C(=O)[C@@]12C`, the cell count stood at 831 cells and the inhibition was -8.9% (inactive).

With `COc1cccc(/C=C(/CC(=O)Nc2ccc(N3CCOCC3)cc2)c2nc3ccccc3s2)c1`, the cell count came to 578 cells and the inhibition is 77.8% (active).

With `CC(Nc1nc(C(F)(F)F)nc2ccccc12)c1cccs1` (stereo not given), the cell count is 808 cells and the inhibition is -12.3% (inactive).

Take `Cc1cc(CN(C)C(=O)c2cc(COc3ccc(C)c(C)c3)on2)n[nH]1`: the cell count worked out at 697 cells and the inhibition is -6.7% (inactive).

On to `CC(C)c1nc(SCC(=O)Nc2cccc(C(=O)O)c2)c2c3c(sc2n1)CCCC3`, for which the cell count turned out to be 835 cells and the inhibition was -26% (inactive).

Turning to `COc1cc(/C=N/NC(=O)c2cccnc2)ccc1OC(=O)c1cccc(Br)c1`, the cell count came to 669 cells and the inhibition was -11.9% (inactive).

`CCCCN(CCCC)CCCNC(=O)CN1C(=O)COc2ccc(S(=O)(=O)N3CCC(C)CC3)cc21`: the cell count was determined as 789 cells and the inhibition was 10.1% (inactive).

`Cc1ccc(Nc2ccc(C(N)=O)cc2[N+](=O)[O-])cc1`: the cell count came out at 630 cells and the inhibition was -6.1% (inactive).

With `COc1cccc(CNC(=O)Cn2c(=O)oc3cc(S(=O)(=O)N4CCCCC4)ccc32)c1`, the cell count is 692 cells and the inhibition was 25.1% (inactive).

`O=[N+]([O-])c1ccccc1N/N=C1\CCc2ccccc21`: the cell count stood at 658 cells and the inhibition is 60.3% (active).

Consider `COc1ccc(CCNC(=O)C(=O)NCC2OCCN2S(=O)(=O)c2cccs2)cc1OC` (stereo not given), for which the cell count amounted to 689 cells and the inhibition was -12.1% (inactive).

In the case of `CCCCNC(=O)c1cn(CC)c2cc(N3CCN(C(=O)c4ccco4)CC3)c(F)cc2c1=O`, the cell count came to 705 cells and the inhibition is -15.8% (inactive).

`Cc1cc(Nc2ccc(N3CCOCC3)cc2)c2cccc(C)c2n1`: the cell count turned out to be 761 cells and the inhibition was 11.3% (inactive).

With `N#C/C(=C/c1ccc(N2CCOCC2)o1)C(=O)N1CCOCC1`, the cell count amounted to 636 cells and the inhibition is -9.6% (inactive).

As to `COCCc1nn2c(=O)cc(COC(=O)c3cc(OC)c(OC)c(OC)c3)nc2s1`, the cell count was 701 cells and the inhibition was 7.1% (inactive).

As for `CCOC(=O)C1=C(C)OC(N)=C(C#N)C1c1cncc(-c2ccc(F)cc2)c1` (stereo not given), the cell count is 619 cells and the inhibition is -2.2% (inactive).

As for `O=C(NCC(=O)N1CCN(c2ccccc2O)CC1)c1ccc2ccccc2c1`, the cell count was 679 cells and the inhibition is -1.6% (inactive).

In the case of `COc1ccc(/C=C(/NC(=O)c2ccco2)C(=O)Nc2ccc(C(C)=O)cc2)cc1`, the cell count came out at 829 cells and the inhibition was 8.8% (inactive).

`COC(=O)C1=CN(c2ccc(F)c(F)c2)C=C(C(=O)OC)C1c1ccc([N+](=O)[O-])cc1`: the cell count was found to be 825 cells and the inhibition is -1.4% (inactive).

As to `COc1ccc(NC(=O)CN2C(=O)COc3ccc(S(=O)(=O)N4CCOCC4)cc32)c(OC)c1`, the cell count is 694 cells and the inhibition is -1.6% (inactive).

Take `CCn1cc(CN2CCN(CC(C)(C)C)C(CCO)C2)c2ccccc21` (stereo not given): the cell count is 814 cells and the inhibition was 5.1% (inactive).

Turning to `COc1cccc(OCC(O)CNC(=O)c2oc3c(C)c(C)ccc3c2C)c1` (stereo not given), the cell count was 871 cells and the inhibition was -0.2% (inactive).

As for `CCc1cccc(NC(=O)CCCN2C(=O)C(c3ccccc3)Oc3cccnc32)c1` (stereo not given), the cell count is 663 cells and the inhibition was -3.4% (inactive).

Consider `CCOc1ccccc1-c1cc(C(=O)N/N=C(\C)c2cccnc2)c2ccccc2n1`, for which the cell count was 660 cells and the inhibition was -32% (inactive).

Take `O=C(CN1CCc2cc3c(cc2C1)OCCCO3)Nc1ccccc1`: the cell count stood at 784 cells and the inhibition is 77.1% (active).

For the compound `Cc1cc(-n2nc(C)cc2C)n2nc(C)c(-c3ccccc3)c2n1`, the cell count came out at 801 cells and the inhibition was 10% (inactive).

Consider `Cc1cc(NC(=O)CSc2nc(C(C)C)nc3sc4c(c23)CCC(C)C4)no1` (stereo not given), for which the cell count is 668 cells and the inhibition was 105% (active).

On to `Cc1c(C(=O)N(Cc2ccccc2)Cc2cccnc2)cnn1-c1ccc(F)cc1`, for which the cell count turned out to be 648 cells and the inhibition was -6% (inactive).

For the compound `COc1cc2c(cc1OC)CN(C(=O)c1cc(S(=O)(=O)N3CCCCC3)ccc1Cl)CC2`, the cell count came out at 813 cells and the inhibition is -18.7% (inactive).

On to `Cn1c(=O)cc(SCC(=O)N2CCCC2)c2cc(Cl)ccc21`, for which the cell count is 775 cells and the inhibition is 9% (inactive).

In the case of `COc1ccc(OC)c(-c2csc(-c3cccs3)n2)c1`, the cell count was 816 cells and the inhibition is 69.1% (active).

As to `COc1ccccc1N1CCN(S(=O)(=O)c2ccc3c(c2)NC(=O)CS3)CC1`, the cell count amounted to 687 cells and the inhibition was -12.7% (inactive).

In the case of `CC(=O)Nc1cccc(Nc2nc(-c3cccs3)nc3ccccc23)c1`, the cell count was found to be 775 cells and the inhibition was 2.7% (inactive).
